The results in this text go back to BindingDB's records for doi:10.1021/acs.jmedchem.5b01961 (Catabasis Pharmaceuticals, 2016).

For this test, the target named is T1, Sterol regulatory element-binding protein 2 (Homo sapiens, UniProt Q12772).
T1 sequence (Q12772 whole entry): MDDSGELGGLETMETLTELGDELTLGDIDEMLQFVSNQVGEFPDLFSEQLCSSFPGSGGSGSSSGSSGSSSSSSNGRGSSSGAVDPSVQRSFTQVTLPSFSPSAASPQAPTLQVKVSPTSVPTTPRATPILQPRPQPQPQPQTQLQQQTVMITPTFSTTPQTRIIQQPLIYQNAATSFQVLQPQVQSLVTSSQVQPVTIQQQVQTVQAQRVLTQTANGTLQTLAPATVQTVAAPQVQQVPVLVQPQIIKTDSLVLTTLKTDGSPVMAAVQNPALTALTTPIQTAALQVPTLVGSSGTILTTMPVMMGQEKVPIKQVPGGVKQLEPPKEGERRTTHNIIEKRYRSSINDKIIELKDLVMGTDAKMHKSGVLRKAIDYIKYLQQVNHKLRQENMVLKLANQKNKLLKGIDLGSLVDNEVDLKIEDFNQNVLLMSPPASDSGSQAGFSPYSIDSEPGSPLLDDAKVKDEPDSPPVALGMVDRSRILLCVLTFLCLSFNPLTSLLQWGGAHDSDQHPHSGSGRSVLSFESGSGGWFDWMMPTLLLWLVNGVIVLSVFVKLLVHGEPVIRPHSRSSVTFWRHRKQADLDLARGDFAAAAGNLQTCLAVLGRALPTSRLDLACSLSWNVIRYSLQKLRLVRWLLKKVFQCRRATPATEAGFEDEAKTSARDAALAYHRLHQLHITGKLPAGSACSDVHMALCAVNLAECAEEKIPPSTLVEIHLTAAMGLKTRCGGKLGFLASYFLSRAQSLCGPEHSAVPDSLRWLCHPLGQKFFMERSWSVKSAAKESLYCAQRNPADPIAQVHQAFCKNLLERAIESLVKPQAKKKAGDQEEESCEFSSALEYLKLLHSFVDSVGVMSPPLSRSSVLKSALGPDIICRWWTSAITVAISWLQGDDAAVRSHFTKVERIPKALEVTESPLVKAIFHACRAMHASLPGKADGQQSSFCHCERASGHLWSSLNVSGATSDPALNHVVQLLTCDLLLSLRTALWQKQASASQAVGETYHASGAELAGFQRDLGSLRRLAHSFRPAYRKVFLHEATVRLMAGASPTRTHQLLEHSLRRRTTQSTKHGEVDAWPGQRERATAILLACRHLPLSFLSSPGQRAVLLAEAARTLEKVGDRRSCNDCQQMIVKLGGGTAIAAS
The test can be described thus: Inhibition of SREBP2 in human HepG2 cells assessed as reduction of PCSK9 secretion after 16 hrs by ELISA. The gist of the method: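 HepG2 cells treated with compound; secreted PCSK9 in culture supernatants measured with a human-specific PCSK9 ELISA.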

Turning to `CC/C=C\C/C=C\C/C=C\C/C=C\C/C=C\CCCC(=O)NCCNC(=O)c1cccnc1`, the half-maximal inhibitory concentration (IC50) is 17 µM.
